Data published in ChEMBL document CHEMBL1142136, “Contribution of target gene mutations and efflux to decreased susceptibility of Salmonella enterica serovar typhimurium to fluoroquinolones and other antimicrobials” (2007).
Values after ≈ are worked out from the molar mass of the structure shown.

What was measured:
Assay type in all cases: functional, Salmonella enterica subsp. enterica serovar Typhimurium
Salmonella typhimurium [1] = assay: Antimicrobial activity against Salmonella enterica serovar Typhimurium S21
How it was run: (§1)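 MICs measured by broth microdilution on the Sensititre automated system and interpreted by CLSI broth microdilution standards. Ciprofloxacin was also tested by agar dilution, widening the range to 0.0075–128 μg/ml. Quality control strains were E. coli ATCC 25922 and 35218, E. faecalis ATCC 29212, S. aureus ATCC 29213 and P. aeruginosa ATCC 27853.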

Salmonella typhimurium [2] = assay: Antimicrobial activity against Salmonella enterica serovar Typhimurium S21 gyrA+; how it was run: as §1
Salmonella typhimurium [3] = assay: Antimicrobial activity against Salmonella enterica serovar Typhimurium S21 acrAB::Kan
How it was run: (§2)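 MICs by automated broth microdilution panels, interpreted to CLSI broth microdilution standards. Ciprofloxacin additionally tested by agar dilution across 0.0075 to 128 μg/ml. Quality control strains: E. coli ATCC 25922 and 35218, Enterococcus faecalis ATCC 29212, S. aureus ATCC 29213, P. aeruginosa ATCC 27853. Test strains are kanamycin-marked deletion mutants of ground-beef isolate S21.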

Salmonella typhimurium [4] = assay: Antimicrobial activity against Salmonella enterica serovar Typhimurium S21 tolC::Kan; how it was run: as §2
Salmonella typhimurium [5] = assay: Antimicrobial activity against Salmonella enterica serovar Typhimurium S21-1 GyrA S83F mutant; how it was run: as §1
Salmonella typhimurium [6] = assay: Antimicrobial activity against Salmonella enterica serovar Typhimurium S21-1 gyrA+; how it was run: as §1
Salmonella typhimurium [7] = assay: Antimicrobial activity against Salmonella enterica serovar Typhimurium GyrA S21-1 acrAB::Kan with GyrA S83F mutation; how it was run: as §1
Salmonella typhimurium [8] = assay: Antimicrobial activity against Salmonella enterica serovar Typhimurium S21-1 tolC::Kan with GyrA S83F mutation; how it was run: as §1
Salmonella typhimurium [9] = assay: Antimicrobial activity against Salmonella enterica serovar Typhimurium S21-2 with GyrA S83F, ParC S80I mutation; how it was run: as §1
Salmonella typhimurium [10] = assay: Antimicrobial activity against Salmonella enterica serovar Typhimurium S21-2 gyrA+ with ParC S80I mutation; how it was run: as §1
Salmonella typhimurium [11] = assay: Antimicrobial activity against Salmonella enterica serovar Typhimurium S21-2 acrAB::Kan with GyrA S83F, ParC S80I mutation; how it was run: as §1
Salmonella typhimurium [12] = assay: Antimicrobial activity against Salmonella enterica serovar Typhimurium S21-2 tolC::Kan with GyrA S83F, ParC S80I mutation; how it was run: as §1
Salmonella typhimurium [13] = assay: Antimicrobial activity against Salmonella enterica serovar Typhimurium S21-3 with GyrA S83F, ParC S80I mutation; how it was run: as §1
Salmonella typhimurium [14] = assay: Antimicrobial activity against Salmonella enterica serovar Typhimurium S21-3 gyrA+ with ParC S80I mutation; how it was run: as §1
Salmonella typhimurium [15] = assay: Antimicrobial activity against Salmonella enterica serovar Typhimurium S21-3 acrAB::Kan with GyrA S83F, ParC S80I mutation; how it was run: as §1
Salmonella typhimurium [16] = assay: Antimicrobial activity against Salmonella enterica serovar Typhimurium CHS14 gyrA+ with GyrA D87G mutation; how it was run: as §1
Salmonella typhimurium [17] = assay: Antimicrobial activity against Salmonella enterica serovar Typhimurium CHS14 acrAB::Kan with GyrA D87G mutation; how it was run: as §1
Salmonella typhimurium [18] = assay: Antimicrobial activity against Salmonella enterica serovar Typhimurium CHS14 tolC::Kan with GyrA D87G mutant; how it was run: as §1
Salmonella typhimurium [19] = assay: Antimicrobial activity against Salmonella enterica serovar Typhimurium CHS18 with GyrA S38F mutation; how it was run: as §1
Salmonella typhimurium [20] = assay: Antimicrobial activity against Salmonella enterica serovar Typhimurium CHS18 gyrA+ with GyrA S38F mutation; how it was run: as §1
Salmonella typhimurium [21] = assay: Antimicrobial activity against Salmonella enterica serovar Typhimurium CHS18 acrAB::Kan with GyrA S38F mutation; how it was run: as §1
Salmonella typhimurium [22] = assay: Antimicrobial activity against Salmonella enterica serovar Typhimurium CHS18 tolC::Kan with GyrA S38F mutation; how it was run: as §1
Salmonella typhimurium [23] = assay: Antimicrobial activity against Salmonella enterica serovar Typhimurium S21-4 acrAB::Kan with GyrA S83F, ParC S80I mutation; how it was run: as §1
Salmonella typhimurium [24] = assay: Antimicrobial activity against Salmonella enterica serovar Typhimurium S21-3 tolC::Kan with GyrA S83F, ParC S80I mutation; how it was run: as §1
Salmonella typhimurium [25] = assay: Antimicrobial activity against Salmonella enterica serovar Typhimurium S21-4 with GyrA S83F, ParC S80I mutation; how it was run: as §1
Salmonella typhimurium [26] = assay: Antimicrobial activity against Salmonella enterica serovar Typhimurium S21-4 gyrA+ with ParC S80I mutation; how it was run: as §1
Salmonella typhimurium [27] = assay: Antimicrobial activity against Salmonella enterica serovar Typhimurium S21-4 tolC::Kan with GyrA S83F, ParC S80I mutation; how it was run: as §1
Salmonella typhimurium [28] = assay: Antimicrobial activity against Salmonella enterica serovar Typhimurium CS1 with GyrA S83F, D87N, ParC S80I mutation; how it was run: as §1
Salmonella typhimurium [29] = assay: Antimicrobial activity against Salmonella enterica serovar Typhimurium CS1 gyrA+ with GyrA S83F, D87N, ParC S80I mutation; how it was run: as §1
Salmonella typhimurium [30] = assay: Antimicrobial activity against Salmonella enterica serovar Typhimurium CS1 acrAB::Kan with GyrA S83F, D87N, ParC S80I mutation; how it was run: as §1
Salmonella typhimurium [31] = assay: Antimicrobial activity against Salmonella enterica serovar Typhimurium CS1 tolC::Kan with GyrA S83F, D87N, ParC S80I mutation; how it was run: as §1
Salmonella typhimurium [32] = assay: Antimicrobial activity against Salmonella enterica serovar Typhimurium CS3 with GyrA S83F, D87N, ParC S80I mutation; how it was run: as §1
Salmonella typhimurium [33] = assay: Antimicrobial activity against Salmonella enterica serovar Typhimurium CS3 gyrA+ with GyrA S83F, D87N, ParC S80I mutation; how it was run: as §1
Salmonella typhimurium [34] = assay: Antimicrobial activity against Salmonella enterica serovar Typhimurium CS3 acrAB::Kan with GyrA S83F, D87N, ParC S80I mutation; how it was run: as §1
Salmonella typhimurium [35] = assay: Antimicrobial activity against Salmonella enterica serovar Typhimurium CS3 tolC::Kan with GyrA S83F, D87N, parC S80I mutation; how it was run: as §1
Salmonella typhimurium [36] = assay: Antimicrobial activity against Salmonella enterica serovar Typhimurium CS9 with GyrA S83F, D87N, ParC S80I mutation; how it was run: as §1
Salmonella typhimurium [37] = assay: Antimicrobial activity against Salmonella enterica serovar Typhimurium CS9 gyrA+ with GyrA S83F, D87N, ParC S80I mutation; how it was run: as §1
Salmonella typhimurium [38] = assay: Antimicrobial activity against Salmonella enterica serovar Typhimurium CS9 acrAB::Kan with GyrA S83F, D87N, ParC S80I mutation; how it was run: as §1
Salmonella typhimurium [39] = assay: Antimicrobial activity against Salmonella enterica serovar Typhimurium CS9 tolC::Kan with GyrA S83F, D87N, ParC S80I mutation; how it was run: as §1
Salmonella typhimurium [40] = assay: Antimicrobial activity against Salmonella enterica serovar Typhimurium CHS14 with GyrA D87G mutation; how it was run: as §1
Salmonella typhimurium [41] = assay: Antimicrobial activity against Salmonella enterica serovar Typhimurium CHS38 with GyrA D87G mutation; how it was run: as §1
Salmonella typhimurium [42] = assay: Antimicrobial activity against Salmonella enterica serovar Typhimurium CHS38 gyrA+ with GyrA D87G mutation; how it was run: as §1
Salmonella typhimurium [43] = assay: Antimicrobial activity against Salmonella enterica serovar Typhimurium CHS38 acrAB::Kan with GyrA D87G mutation; how it was run: as §1
Salmonella typhimurium [44] = assay: Antimicrobial activity against Salmonella enterica serovar Typhimurium CHS38 tolC::Kan with GyrA D87G mutation; how it was run: as §1

Compound CO[C@@]1(NC(=O)Cc2cccs2)C(=O)N2C(C(=O)O)=C(COC(N)=O)CS[C@@H]21 [CEFOXITIN] has an MIC (Salmonella typhimurium [1]) of 4 µg/mL (≈ 9.36 µM), an MIC (Salmonella typhimurium [2]) of 4 µg/mL (≈ 9.36 µM) and an MIC (Salmonella typhimurium [3]) of 1 µg/mL (≈ 2.34 µM). The MIC (Salmonella typhimurium [4]) was 1 µg/mL (≈ 2.34 µM), the MIC (Salmonella typhimurium [5]) was 2 µg/mL (≈ 4.68 µM) and the MIC (Salmonella typhimurium [6]) was 2 µg/mL (≈ 4.68 µM). For the same compound, the MIC (Salmonella typhimurium [7]) was 1 µg/mL (≈ 2.34 µM), the MIC (Salmonella typhimurium [8]) was 1 µg/mL (≈ 2.34 µM) and the MIC (Salmonella typhimurium [9]) was > 16 µg/mL. For the same compound, the MIC (Salmonella typhimurium [10]) was > 16 µg/mL, the MIC (Salmonella typhimurium [11]) was 2 µg/mL (≈ 4.68 µM) and the MIC (Salmonella typhimurium [12]) was 2 µg/mL (≈ 4.68 µM). The MIC (Salmonella typhimurium [13]) was > 16 µg/mL, the MIC (Salmonella typhimurium [14]) was > 16 µg/mL and the MIC (Salmonella typhimurium [15]) was 1 µg/mL (≈ 2.34 µM). The MIC (Salmonella typhimurium [16]) was 2 µg/mL (≈ 4.68 µM), the MIC (Salmonella typhimurium [17]) was 1 µg/mL (≈ 2.34 µM) and the MIC (Salmonella typhimurium [18]) was 1 µg/mL (≈ 2.34 µM). It also gave an MIC (Salmonella typhimurium [19]) of 2 µg/mL (≈ 4.68 µM), an MIC (Salmonella typhimurium [20]) of 2 µg/mL (≈ 4.68 µM) and an MIC (Salmonella typhimurium [21]) of 1 µg/mL (≈ 2.34 µM). For the same compound, the MIC (Salmonella typhimurium [22]) was 1 µg/mL (≈ 2.34 µM), the MIC (Salmonella typhimurium [23]) was 1 µg/mL (≈ 2.34 µM) and the MIC (Salmonella typhimurium [24]) was 1 µg/mL (≈ 2.34 µM). For the same compound, the MIC (Salmonella typhimurium [25]) was > 16 µg/mL, the MIC (Salmonella typhimurium [26]) was > 16 µg/mL and the MIC (Salmonella typhimurium [27]) was 2 µg/mL (≈ 4.68 µM). For the same compound, the MIC (Salmonella typhimurium [28]) was 1 µg/mL (≈ 2.34 µM), the MIC (Salmonella typhimurium [29]) was 2 µg/mL (≈ 4.68 µM) and the MIC (Salmonella typhimurium [30]) was 1 µg/mL (≈ 2.34 µM). For the same compound, the MIC (Salmonella typhimurium [31]) was 1 µg/mL (≈ 2.34 µM), the MIC (Salmonella typhimurium [32]) was 1 µg/mL (≈ 2.34 µM) and the MIC (Salmonella typhimurium [33]) was 2 µg/mL (≈ 4.68 µM). For the same compound, the MIC (Salmonella typhimurium [34]) was 1 µg/mL (≈ 2.34 µM), the MIC (Salmonella typhimurium [35]) was 1 µg/mL (≈ 2.34 µM) and the MIC (Salmonella typhimurium [36]) was 1 µg/mL (≈ 2.34 µM). It also gave an MIC (Salmonella typhimurium [37]) of 2 µg/mL (≈ 4.68 µM), an MIC (Salmonella typhimurium [38]) of 1 µg/mL (≈ 2.34 µM) and an MIC (Salmonella typhimurium [39]) of 1 µg/mL (≈ 2.34 µM). The MIC (Salmonella typhimurium [40]) was 4 µg/mL (≈ 9.36 µM), the MIC (Salmonella typhimurium [41]) was 4 µg/mL (≈ 9.36 µM) and the MIC (Salmonella typhimurium [42]) was 4 µg/mL (≈ 9.36 µM). The MIC (Salmonella typhimurium [43]) was 0.5 µg/mL (≈ 1.17 µM) and the MIC (Salmonella typhimurium [44]) was 0.5 µg/mL (≈ 1.17 µM).
